Experimental data reported in ChEMBL document CHEMBL3286160, “Design and synthesis of a new series of modified CH-diarylpyrimidines as drug-resistant HIV non-nucleoside reverse transcriptase inhibitors” (Eur J Med Chem, 2014).

Key:
[1] = Cytotoxicity against human MT4 cells after 5 days by MTT assay; format: cell-based
How it was run: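 Mock-infected MT-4 cells received culture medium in place of virus, at 6×10^5 cells/mL, run in parallel triplicate wells with serial 5-fold compound dilutions. After 5 days, MTT reduction was read at 540 and 690 nm, using the median OD of three wells. CC50 is the concentration lowering OD540 of the mock-infected control by 50%.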

[2] = test system: Human immunodeficiency virus 1; assay: Antiviral activity against HIV1 harboring reverse transcriptase K103N/Y181C mutant infected in human MT4 cells assessed as inhibition of virus-induced cytopathogenicity after 5 days by MTT assay; format: functional, organism-based; details: Human immunodeficiency virus 1, MT4, 120 h
How it was run: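 MT-4 cells (6×10^5 cells/mL after spinning at 220 g for 5 min) infected with 100-300 CCID50 of the double RT mutant strain derived from wild-type LAI. Serial 5-fold compound dilutions tested in triplicate alongside mock-infected wells. Viability read by MTT at 540 and 690 nm on day 5, using the median OD of three wells. IC50 is the concentration giving 50% protection from viral cytopathic effect.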

[3] = Selectivity index, ratio of CC50 for human MT4 cells to IC50 for wild type HIV1 3B; format: functional
[4] = test system: Human immunodeficiency virus 2; assay: Antiviral activity against HIV2 ROD infected in human MT4 cells assessed as inhibition of virus-induced cytopathogenicity after 5 days by MTT assay; format: functional, organism-based; details: Human immunodeficiency virus 2, ISOLATE ROD, MT4, 120 h
How it was run: (§1)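 MT-4 cells in exponential growth were pelleted (5 min, 220 g) and resuspended at 6×10^5 cells/mL. They were infected at the start with 100-300 CCID50 of virus stock and exposed to serial 5-fold compound dilutions in triplicate wells. Viability was read by MTT at 540 and 690 nm after 5 days, using the median OD of three wells. EC50 is the concentration giving 50% protection from viral cytopathic effect.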

[5] = test system: Human immunodeficiency virus 1; assay: Antiviral activity against wild type HIV1 3B infected in human MT4 cells assessed as inhibition of virus-induced cytopathogenicity after 5 days by MTT assay; format: functional, organism-based; details: Human immunodeficiency virus 1, 3B, MT4, 120 h; how it was run: as §1
[6] = test system: Human immunodeficiency virus 1; assay: Ratio of zidovudine IC50 to compound IC50 for wild type HIV1 3B; format: functional
[7] = Ratio of compound selectivity index to zidovudine selectivity index for human MT4 cells

In the case of `CCNC(c1ccnc(Nc2ccc(C#N)cc2)n1)c1ccccc1Cl` (stereo not given), the CC50 at 120 h [1] is reported as 39.4 µM, the IC50 [2] is reported as > 39.4 µM and the “Ratio CC50/IC50” value [3] is reported as 113. The IC50 [4] was > 39.4 µM and the IC50 [5] was 0.35 µM.

For `CCCNC(c1ccc(/C=C/C#N)cc1)c1ccnc(Nc2ccc(C#N)cc2)n1` (stereo not given), the CC50 at 120 h [1] was 34 µM, the IC50 [2] was > 37.3 µM and the “Ratio CC50/IC50” value [3] was 319. For the same compound, the IC50 [4] was > 37.3 µM and the IC50 [5] was 0.107 µM.

With `CC(O)CNC(c1ccc(C#N)cc1)c1ccnc(Nc2ccc(C#N)cc2)n1` (stereo not given) the CC50 at 120 h [1] was > 65 µM, the IC50 [2] was > 65 µM and the “Ratio CC50/IC50” value [3] was >3. For the same compound, the IC50 [4] was > 65 µM and the IC50 [5] was 23.9 µM.

For `CNC(c1ccc(C#N)cc1)c1ccnc(Nc2ccc(C#N)cc2)n1` (stereo not given), the CC50 at 120 h [1] was 189 µM, the IC50 [2] was > 189 µM and the “Ratio CC50/IC50” value [3] was 12. For the same compound, the IC50 [4] was > 189 µM and the IC50 [5] was 15.2 µM.

With `CC(C)NC(c1ccc(/C=C/C#N)cc1)c1ccnc(Nc2ccc(C#N)cc2)n1` (stereo not given) the CC50 at 120 h [1] was 32.3 µM, the IC50 [2] was > 32.3 µM and the “Ratio CC50/IC50” value [3] was 405. The IC50 [4] was > 32.3 µM and the IC50 [5] was 0.08 µM.

In the case of `CC(C)NC(c1ccnc(Nc2ccc(C#N)cc2)n1)c1ccccc1Cl` (stereo not given), the CC50 at 120 h [1] is reported as 35.5 µM, the IC50 [2] is reported as > 35.5 µM and the “Ratio CC50/IC50” value [3] is reported as 879. For the same compound, the IC50 [4] was > 35.5 µM and the IC50 [5] was 0.04 µM.

With `Nc1ccn([C@@H]2CS[C@H](CO)O2)c(=O)n1` [LAMIVUDINE] the CC50 at 120 h [1] was > 87.2 µM, the “Ratio CC50/IC50” value [3] was >22 and the IC50 [4] was 15.5 µM. The IC50 [5] was 3.89 µM.

For `N#Cc1ccc(Nc2nccc(C(NC3CC3)c3ccc(C#N)cc3)n2)cc1` (stereo not given), the CC50 at 120 h [1] was 34.7 µM, the IC50 [2] was > 34.7 µM and the “Ratio CC50/IC50” value [3] was <1. For the same compound, the IC50 [4] was > 34.7 µM and the IC50 [5] was > 34.7 µM.

In the case of `N#Cc1ccc(Nc2nccc(C(NC3CC3)c3ccccc3Cl)n2)cc1` (stereo not given), the CC50 at 120 h [1] is reported as 37.9 µM, the IC50 [2] is reported as > 37.9 µM and the “Ratio CC50/IC50” value [3] is reported as 317. The IC50 [4] was > 37.9 µM and the IC50 [5] was 0.12 µM.

With `CC(O)CNC(c1ccnc(Nc2ccc(C#N)cc2)n1)c1ccccc1Cl` (stereo not given) the CC50 at 120 h [1] was 34.7 µM, the IC50 [2] was > 34.7 µM and the “Ratio CC50/IC50” value [3] was 105. The IC50 [4] was > 34.7 µM and the IC50 [5] was 0.33 µM.

In the case of `N#Cc1ccc(Nc2nccc(C(NN)c3ccc(C#N)cc3)n2)cc1` (stereo not given), the CC50 at 120 h [1] is reported as 40.2 µM, the IC50 [2] is reported as 5.95 µM and the “Ratio CC50/IC50” value [3] is reported as 172. It also gave an IC50 [4] of 2.92 µM and an IC50 [5] of 0.234 µM.

In the case of `CCNC(c1ccc(C#N)cc1)c1ccnc(Nc2ccc(C#N)cc2)n1` (stereo not given), the CC50 at 120 h [1] is reported as 158 µM, the IC50 [2] is reported as > 158 µM and the “Ratio CC50/IC50” value [3] is reported as 7. For the same compound, the IC50 [4] was > 158 µM and the IC50 [5] was 21.1 µM.

In the case of `CNC(c1ccnc(Nc2ccc(C#N)cc2)n1)c1ccccc1Cl` (stereo not given), the CC50 at 120 h [1] is reported as 36.1 µM, the IC50 [2] is reported as > 36.1 µM and the “Ratio CC50/IC50” value [3] is reported as 571. For the same compound, the IC50 [4] was > 6.09 µM and the IC50 [5] was 0.063 µM.

In the case of `CC(C)Nc1cccnc1N1CCN(C(=O)c2cc3cc(NS(C)(=O)=O)ccc3[nH]2)CC1` [DELAVIRDINE], the CC50 at 120 h [1] is reported as 43.8 µM, the “Ratio CC50/IC50” value [3] is reported as >54 and the IC50 [5] is reported as 0.81 µM.

In the case of `Cc1ccnc2c1NC(=O)c1cccnc1N2C1CC1` [NEVIRAPINE], the CC50 at 120 h [1] is reported as > 15 µM, the IC50 [2] is reported as 0.9 µM and the “Ratio CC50/IC50” value [3] is reported as >148. For the same compound, the IC50 [5] was 0.101 µM.

In the case of `N#C/C=C/c1ccc(C(NN)c2ccnc(Nc3ccc(C#N)cc3)n2)cc1` (stereo not given), the CC50 at 120 h [1] is reported as 186 µM, the IC50 [2] is reported as 5.33 µM and the “Ratio CC50/IC50” value [3] is reported as 106367. For the same compound, the “Ratio IC50” value [6] was 4, the IC50 [4] was 5.05 µM and the ratio of compound SI to zidovudine SI [7] was 7. It also gave an IC50 [5] of 0.00175 µM.

In the case of `CNC(c1ccc(/C=C/C#N)cc1)c1ccnc(Nc2ccc(C#N)cc2)n1` (stereo not given), the CC50 at 120 h [1] is reported as 41.4 µM, the IC50 [2] is reported as > 41.4 µM and the “Ratio CC50/IC50” value [3] is reported as 385. The IC50 [4] was > 41.4 µM and the IC50 [5] was 0.108 µM.

With `CCCNC(c1ccnc(Nc2ccc(C#N)cc2)n1)c1ccccc1Cl` (stereo not given) the CC50 at 120 h [1] was 68.5 µM, the IC50 [2] was > 68.5 µM and the “Ratio CC50/IC50” value [3] was 1422. The IC50 [4] was > 68.5 µM and the IC50 [5] was 0.048 µM.

In the case of `CC(C)NC(c1ccc(C#N)cc1)c1ccnc(Nc2ccc(C#N)cc2)n1` (stereo not given), the CC50 at 120 h [1] is reported as 69.2 µM, the IC50 [2] is reported as > 69.2 µM and the IC50 [4] is reported as > 69.2 µM. The IC50 [5] was > 69.2 µM.

With `CCNC(c1ccc(/C=C/C#N)cc1)c1ccnc(Nc2ccc(C#N)cc2)n1` (stereo not given) the CC50 at 120 h [1] was 37.3 µM, the IC50 [2] was > 37.3 µM and the “Ratio CC50/IC50” value [3] was 194. For the same compound, the IC50 [4] was > 37.3 µM and the IC50 [5] was 0.192 µM.

With `Cc1cn([C@H]2C[C@H](N=[N+]=[N-])[C@@H](CO)O2)c(=O)[nH]c1=O` [ZIDOVUDINE] the CC50 at 120 h [1] was > 93.5 µM, the IC50 [2] was 0.0077 µM and the “Ratio CC50/IC50” value [3] was >14124. The IC50 [4] was 0.0017 µM and the IC50 [5] was 0.0066 µM.

For `O=C1Nc2ccc(Cl)cc2[C@@](C#CC2CC2)(C(F)(F)F)O1` [EFAVIRENZ], the IC50 [2] was 0.16 µM, the “Ratio CC50/IC50” value [3] was >280 and the IC50 [5] was 0.0226 µM.

For `N#C/C=C/c1ccc(C(NC2CC2)c2ccnc(Nc3ccc(C#N)cc3)n2)cc1` (stereo not given), the CC50 at 120 h [1] was 56.1 µM, the IC50 [2] was > 56.1 µM and the “Ratio CC50/IC50” value [3] was 287. For the same compound, the IC50 [4] was > 56.1 µM and the IC50 [5] was 0.196 µM.

In the case of `CCCNC(c1ccc(C#N)cc1)c1ccnc(Nc2ccc(C#N)cc2)n1` (stereo not given), the CC50 at 120 h [1] is reported as 34.9 µM, the IC50 [2] is reported as > 34.9 µM and the “Ratio CC50/IC50” value [3] is reported as “<=4”. For the same compound, the IC50 [4] was > 34.9 µM and the IC50 [5] was ≥ 9.45 µM.
